Assay results reported in ChEMBL document CHEMBL4190328, “Design, Synthesis, and Biological Evaluation of Tetrahydroisoquinoline-Based Histone Deacetylase 8 Selective Inhibitors” (ACS Med Chem Lett, 2017).
Activity calls are given as the source filed them. No cut-off for these calls is given here.

What was measured:
[1] = target: T1, Histone deacetylase 8 (Homo sapiens, UniProt Q9BY41); assay: Inhibition of recombinant HDAC8 (unknown origin) expressed in Escherichia coli using fluor de Lys(R) as substrate pretreated for 5 mins followed by substrate addition measured after 35 mins by fluorescence assay
T1 sequence (Q9BY41 whole entry): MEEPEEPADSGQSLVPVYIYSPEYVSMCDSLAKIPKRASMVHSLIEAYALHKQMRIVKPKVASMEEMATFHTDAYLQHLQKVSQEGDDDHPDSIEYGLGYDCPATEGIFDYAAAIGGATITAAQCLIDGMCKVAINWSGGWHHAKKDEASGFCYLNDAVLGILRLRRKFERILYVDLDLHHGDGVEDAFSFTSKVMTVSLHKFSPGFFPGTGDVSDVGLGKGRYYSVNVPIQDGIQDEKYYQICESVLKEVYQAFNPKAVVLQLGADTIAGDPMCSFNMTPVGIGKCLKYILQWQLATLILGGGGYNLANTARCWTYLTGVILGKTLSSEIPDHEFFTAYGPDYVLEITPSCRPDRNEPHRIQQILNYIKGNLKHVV

[2] = target: Histone deacetylase 3/Nuclear receptor corepressor 2 (HDAC3/NCoR2) (Homo sapiens, UniProt O15379); assay: Inhibition of recombinant human full-length C-terminal His-tagged HDAC3 (395 to 489 residues)/human NCOR2 expressed in baculovirus infected Sf9 insect cells using Boc-L-Lys(Ac)-AMC as substrate pretreated for 5 mins followed by substrate addition measured after 35 mins by fluorescence assay
[3] = target: Histone deacetylase 2 (Homo sapiens, UniProt Q92769); assay: Inhibition of recombinant human full-length C-terminal His-tagged HDAC2 expressed in baculovirus infected Sf9 insect cells using Boc-L-Lys(Ac)-AMC as substrate preincubated for 5 mins followed by substrate addition measured after 35 mins by fluorescence assay
[4] = target: T2, Protein deacetylase HDAC6 (Homo sapiens) (UniProt Q9UBN7); assay: Inhibition of recombinant human HDAC6 at 10 uM using fluorogenic HDAC substrate 3 by fluorescence assay relative to control
T2 sequence (whole entry): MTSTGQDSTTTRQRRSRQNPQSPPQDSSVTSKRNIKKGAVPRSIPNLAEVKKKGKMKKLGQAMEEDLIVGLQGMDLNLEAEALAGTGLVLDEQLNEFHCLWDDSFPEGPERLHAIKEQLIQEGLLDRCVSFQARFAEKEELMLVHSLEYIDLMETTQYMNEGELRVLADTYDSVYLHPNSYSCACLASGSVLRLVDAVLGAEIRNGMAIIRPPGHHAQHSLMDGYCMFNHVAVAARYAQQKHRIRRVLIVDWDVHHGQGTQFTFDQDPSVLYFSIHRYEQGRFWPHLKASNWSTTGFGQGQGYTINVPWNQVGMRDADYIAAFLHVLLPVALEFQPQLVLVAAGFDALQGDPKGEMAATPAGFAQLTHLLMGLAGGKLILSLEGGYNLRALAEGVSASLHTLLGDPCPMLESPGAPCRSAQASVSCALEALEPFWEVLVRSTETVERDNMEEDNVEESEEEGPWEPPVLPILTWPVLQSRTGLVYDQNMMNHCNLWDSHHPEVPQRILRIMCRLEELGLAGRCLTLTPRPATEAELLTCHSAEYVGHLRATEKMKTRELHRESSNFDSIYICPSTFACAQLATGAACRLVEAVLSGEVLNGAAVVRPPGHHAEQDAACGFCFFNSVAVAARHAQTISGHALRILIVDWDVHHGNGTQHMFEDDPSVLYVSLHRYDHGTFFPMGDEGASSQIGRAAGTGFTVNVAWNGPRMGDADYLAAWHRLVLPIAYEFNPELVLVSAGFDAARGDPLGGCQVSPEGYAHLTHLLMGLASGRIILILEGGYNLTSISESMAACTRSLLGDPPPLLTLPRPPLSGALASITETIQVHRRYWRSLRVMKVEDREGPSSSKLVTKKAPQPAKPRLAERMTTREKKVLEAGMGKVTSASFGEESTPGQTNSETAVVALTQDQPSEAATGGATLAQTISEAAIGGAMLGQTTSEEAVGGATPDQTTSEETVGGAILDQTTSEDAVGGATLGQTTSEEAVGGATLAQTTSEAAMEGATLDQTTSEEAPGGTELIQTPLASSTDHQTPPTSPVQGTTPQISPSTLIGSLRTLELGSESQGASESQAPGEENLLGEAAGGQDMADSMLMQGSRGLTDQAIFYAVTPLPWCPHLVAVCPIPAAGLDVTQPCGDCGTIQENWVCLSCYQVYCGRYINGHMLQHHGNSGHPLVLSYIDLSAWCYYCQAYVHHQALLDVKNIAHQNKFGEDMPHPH
Outline: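 HDAC6 activity was measured with test compound at 10 μM and reported as percent inhibition. Values are mean ± standard deviation of at least two independent experiments, rounded to two significant figures.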

[5] = target: Histone deacetylase 1 (Homo sapiens, UniProt Q13547); assay: Inhibition of recombinant full-length human C-terminal FLAG-His-tagged HDAC1 expressed in baculovirus infected Sf9 insect cells using Boc-L-Lys(Ac)-AMC as substrate preincubated for 5 mins followed by substrate addition measured after 35 mins by fluorescence assay
[6] = tested on: IMR-5; assay: Cytotoxicity against human IMR5 cells expressing TP53 after 48 hrs by CellTiter96 AQueous one solution cell proliferation assay; assay type: functional, cell-based; details: IMR-5, 48 h
Outline: (§1)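 Neuroblastoma cells were exposed to compound for 48 h and viability was read by MTS assay. Values are mean ± standard deviation of at least three independent experiments.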

[7] = tested on: SH-SY5Y; assay: Cytotoxicity against human SH-SY5Y cells expressing TP53 after 48 hrs by CellTiter96 AQueous one solution cell proliferation assay; assay type: functional, cell-based; outline: as §1
[8] = tested on: SH-SY5Y; assay: Inhibition of class 1 HDAC in human SH-SY5Y cells assessed as increase in acetylation of histone H3 at 0.1 to 10 uM after 24 hrs by Western blot analysis; assay type: cell-based
Outline: (§2)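 SH-SY5Y cells were treated with the stated concentrations for 24 h. Lysates were analysed by Western blot for acetylated histone H3 and acetylated α-tubulin.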

[9] = tested on: SH-SY5Y; assay: Inhibition of class 2 HDAC in human SH-SY5Y cells assessed as increase in acetylation of alpha-tubulin at 0.1 to 10 uM after 24 hrs by Western blot analysis; assay type: cell-based; outline: as §2
[10] = species: Homo sapiens; assay: Selectivity ratio of IC50 for recombinant full-length human C-terminal FLAG-His-tagged HDAC1 expressed in baculovirus infected Sf9 insect cells to IC50 for recombinant HDAC8 (unknown origin) expressed in Escherichia coli
[11] = species: Homo sapiens; assay: Selectivity ratio of IC50 for recombinant human full-length C-terminal His-tagged HDAC2 expressed in baculovirus infected Sf9 insect cells to IC50 for recombinant HDAC8 (unknown origin) expressed in Escherichia coli
[12] = species: Homo sapiens; assay: Selectivity ratio of IC50 for recombinant human full-length C-terminal His-tagged HDAC3 (395 to 489 residues)/human NCOR2 expressed in baculovirus infected Sf9 insect cells to IC50 for recombinant HDAC8 (unknown origin) expressed in Escherichia coli
[13] = tested on: SH-SY5Y; assay: Cytotoxicity against human SH-SY5Y cells expressing TP53 at 10 uM supplemented with fresh medium containing compound every 3 days measured after 72 hrs by CellTiter96 AQueous one solution cell proliferation assay; assay type: functional, cell-based
[14] = tested on: IMR-5; assay: Cytotoxicity against human IMR5 cells expressing TP53 by CellTiter96 AQueous one solution cell proliferation assay; assay type: functional, cell-based
[15] = tested on: SK-N-AS; assay: Cytotoxicity against human SK-N-AS cells expressing TP53 mutation by CellTiter96 AQueous one solution cell proliferation assay; assay type: functional, cell-based
[16] = tested on: SH-SY5Y; details: Homo sapiens, at 10 µM
[17] = tested on: Kelly; assay: Cytotoxicity against human Kelly cells expressing TP53 mutation by CellTiter96 AQueous one solution cell proliferation assay; assay type: functional, cell-based
[18] = tested on: SH-SY5Y; details: Homo sapiens, at 10 µM; remark: listed apart in the source
[19] = tested on: SH-SY5Y; assay: Cytotoxicity against human SH-SY5Y cells expressing TP53 by CellTiter96 AQueous one solution cell proliferation assay; assay type: functional, cell-based

Histone deacetylase 2, sequence (Q92769 whole entry): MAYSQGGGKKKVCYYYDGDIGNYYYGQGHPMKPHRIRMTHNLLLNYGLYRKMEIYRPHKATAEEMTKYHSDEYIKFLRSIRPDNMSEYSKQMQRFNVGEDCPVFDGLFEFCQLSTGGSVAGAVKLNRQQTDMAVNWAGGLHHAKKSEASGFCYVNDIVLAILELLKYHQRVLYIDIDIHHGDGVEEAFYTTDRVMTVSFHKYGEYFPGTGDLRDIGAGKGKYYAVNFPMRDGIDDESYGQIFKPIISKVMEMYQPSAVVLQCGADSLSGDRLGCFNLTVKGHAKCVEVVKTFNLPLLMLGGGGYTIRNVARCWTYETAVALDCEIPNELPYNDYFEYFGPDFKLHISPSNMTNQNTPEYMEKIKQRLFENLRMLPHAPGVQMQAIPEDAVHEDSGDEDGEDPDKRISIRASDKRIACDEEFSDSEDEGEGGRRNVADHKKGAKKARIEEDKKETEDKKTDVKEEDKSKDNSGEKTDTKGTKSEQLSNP
Histone deacetylase 1, sequence (Q13547 whole entry): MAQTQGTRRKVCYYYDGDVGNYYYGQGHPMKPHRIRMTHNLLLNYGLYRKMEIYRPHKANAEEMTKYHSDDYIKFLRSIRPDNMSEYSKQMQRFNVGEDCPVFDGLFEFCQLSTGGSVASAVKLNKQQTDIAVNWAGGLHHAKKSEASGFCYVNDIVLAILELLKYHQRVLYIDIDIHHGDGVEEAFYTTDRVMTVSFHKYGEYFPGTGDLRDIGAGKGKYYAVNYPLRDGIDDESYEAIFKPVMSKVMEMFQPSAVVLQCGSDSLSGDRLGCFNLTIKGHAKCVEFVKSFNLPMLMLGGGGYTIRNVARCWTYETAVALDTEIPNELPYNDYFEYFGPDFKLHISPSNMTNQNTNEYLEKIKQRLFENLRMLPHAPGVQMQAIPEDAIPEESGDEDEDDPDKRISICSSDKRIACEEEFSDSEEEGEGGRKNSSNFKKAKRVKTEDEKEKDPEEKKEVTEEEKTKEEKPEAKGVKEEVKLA
Histone deacetylase 3/Nuclear receptor corepressor 2 (HDAC3/NCoR2), sequence (O15379 whole entry, the tested form may be a part): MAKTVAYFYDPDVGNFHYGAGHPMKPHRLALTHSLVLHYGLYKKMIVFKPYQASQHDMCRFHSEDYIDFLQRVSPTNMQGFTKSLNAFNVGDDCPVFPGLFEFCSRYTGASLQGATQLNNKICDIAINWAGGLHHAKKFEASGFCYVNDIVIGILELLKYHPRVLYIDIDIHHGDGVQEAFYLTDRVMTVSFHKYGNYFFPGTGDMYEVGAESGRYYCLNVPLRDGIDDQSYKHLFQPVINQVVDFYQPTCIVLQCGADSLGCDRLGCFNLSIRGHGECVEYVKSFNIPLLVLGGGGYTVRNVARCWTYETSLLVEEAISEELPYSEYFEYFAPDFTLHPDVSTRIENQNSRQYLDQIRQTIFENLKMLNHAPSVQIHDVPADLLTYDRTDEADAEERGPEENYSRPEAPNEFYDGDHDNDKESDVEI
Histone deacetylase 3/Nuclear receptor corepressor 2 (HDAC3/NCoR2), sequence (Q9Y618 whole entry, further chain, the tested form may be a part): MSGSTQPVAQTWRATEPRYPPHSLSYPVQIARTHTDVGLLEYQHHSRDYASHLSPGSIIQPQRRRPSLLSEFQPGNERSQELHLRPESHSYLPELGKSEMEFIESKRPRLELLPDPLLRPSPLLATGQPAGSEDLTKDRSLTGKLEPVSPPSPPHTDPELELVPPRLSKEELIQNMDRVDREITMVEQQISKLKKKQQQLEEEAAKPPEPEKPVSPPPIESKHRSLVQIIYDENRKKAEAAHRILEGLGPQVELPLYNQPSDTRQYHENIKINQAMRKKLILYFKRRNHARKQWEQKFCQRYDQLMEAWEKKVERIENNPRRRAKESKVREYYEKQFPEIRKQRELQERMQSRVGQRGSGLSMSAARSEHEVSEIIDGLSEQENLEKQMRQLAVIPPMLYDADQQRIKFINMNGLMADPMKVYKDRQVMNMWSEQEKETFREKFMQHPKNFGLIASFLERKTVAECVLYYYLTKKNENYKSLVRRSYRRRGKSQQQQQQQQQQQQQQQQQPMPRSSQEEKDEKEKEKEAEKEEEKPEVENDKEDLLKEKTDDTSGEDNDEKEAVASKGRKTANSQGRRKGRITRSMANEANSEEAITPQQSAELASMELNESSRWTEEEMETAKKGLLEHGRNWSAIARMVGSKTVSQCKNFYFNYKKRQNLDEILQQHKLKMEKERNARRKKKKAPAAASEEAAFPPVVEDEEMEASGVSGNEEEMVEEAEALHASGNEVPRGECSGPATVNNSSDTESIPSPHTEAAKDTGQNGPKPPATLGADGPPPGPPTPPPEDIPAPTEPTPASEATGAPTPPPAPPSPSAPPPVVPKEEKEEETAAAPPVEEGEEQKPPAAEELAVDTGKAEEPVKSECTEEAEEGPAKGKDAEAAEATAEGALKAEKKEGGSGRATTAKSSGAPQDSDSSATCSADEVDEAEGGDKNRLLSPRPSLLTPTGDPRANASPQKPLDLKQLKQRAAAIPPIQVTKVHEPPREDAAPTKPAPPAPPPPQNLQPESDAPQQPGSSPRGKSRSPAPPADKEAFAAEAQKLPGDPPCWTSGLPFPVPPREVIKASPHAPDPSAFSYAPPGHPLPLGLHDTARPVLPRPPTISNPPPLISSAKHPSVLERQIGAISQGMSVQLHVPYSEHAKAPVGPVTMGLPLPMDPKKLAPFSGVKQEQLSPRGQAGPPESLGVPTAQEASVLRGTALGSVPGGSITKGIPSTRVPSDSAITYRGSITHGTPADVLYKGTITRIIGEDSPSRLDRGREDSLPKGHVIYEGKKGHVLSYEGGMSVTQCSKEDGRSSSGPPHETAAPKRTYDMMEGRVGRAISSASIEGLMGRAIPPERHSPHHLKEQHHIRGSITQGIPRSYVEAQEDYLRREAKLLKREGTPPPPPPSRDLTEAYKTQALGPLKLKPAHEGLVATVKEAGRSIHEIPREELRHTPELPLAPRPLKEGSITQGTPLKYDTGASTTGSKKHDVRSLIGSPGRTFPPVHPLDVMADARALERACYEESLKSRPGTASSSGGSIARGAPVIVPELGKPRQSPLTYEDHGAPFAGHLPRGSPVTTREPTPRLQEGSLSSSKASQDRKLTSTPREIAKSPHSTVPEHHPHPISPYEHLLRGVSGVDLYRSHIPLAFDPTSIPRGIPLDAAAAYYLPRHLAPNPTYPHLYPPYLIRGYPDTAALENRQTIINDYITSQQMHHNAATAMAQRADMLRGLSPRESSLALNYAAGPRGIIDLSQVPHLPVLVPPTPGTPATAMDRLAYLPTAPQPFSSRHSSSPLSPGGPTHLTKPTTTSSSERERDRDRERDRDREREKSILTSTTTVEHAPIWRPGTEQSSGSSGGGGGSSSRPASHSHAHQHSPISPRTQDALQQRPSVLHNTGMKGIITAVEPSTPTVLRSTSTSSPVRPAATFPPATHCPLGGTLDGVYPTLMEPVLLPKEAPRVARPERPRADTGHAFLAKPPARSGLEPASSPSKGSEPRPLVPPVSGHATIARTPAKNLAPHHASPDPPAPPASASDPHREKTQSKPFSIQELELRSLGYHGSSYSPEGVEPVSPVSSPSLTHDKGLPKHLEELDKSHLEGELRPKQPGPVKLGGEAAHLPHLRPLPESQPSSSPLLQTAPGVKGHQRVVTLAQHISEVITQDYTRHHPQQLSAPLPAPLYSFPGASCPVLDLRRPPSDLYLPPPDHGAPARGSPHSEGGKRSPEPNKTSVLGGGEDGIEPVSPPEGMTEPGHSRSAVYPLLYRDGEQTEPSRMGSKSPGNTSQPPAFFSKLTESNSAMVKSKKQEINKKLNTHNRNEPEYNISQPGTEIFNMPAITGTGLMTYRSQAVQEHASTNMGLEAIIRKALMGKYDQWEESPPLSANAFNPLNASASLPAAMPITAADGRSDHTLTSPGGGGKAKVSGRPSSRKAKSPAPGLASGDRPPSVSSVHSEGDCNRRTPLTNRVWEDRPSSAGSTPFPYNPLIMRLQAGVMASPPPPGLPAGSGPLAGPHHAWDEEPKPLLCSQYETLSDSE

Row | IC50 [1] | IC50 [2] | IC50 [3] | inhibition [4] | IC50 [5] | Compound | also measured
1 | 19 µM | 98 µM | > 100 µM | 31% | 57 µM | O=C(CCN1CCc2ccccc2C1)NO | –
2 | 0.055 µM | 38 µM | 47 µM | 39% | 7.3 µM | O=C(CCN1CCc2ccccc2C1c1ccc(-c2ccccc2)cc1)NO (stereo not given) | EC50 [6]: 5.8 µM; EC50 [7]: 0.76 µM; inhibition [8]: inactive; inhibition [9]: inactive; Ratio IC50 [10]: 135
3 | 6.7 µM | 75 µM | > 100 µM | 32% | > 100 µM | O=C(CCN1CCc2ccccc2C1C1CCCCC1)NO (stereo not given) | –
4 | 0.11 µM | 34 µM | 69 µM | 27% | 13 µM | COc1cccc(C2c3ccccc3CCN2CCC(=O)NO)c1 (stereo not given) | –
5 | 1.4 µM | 52 µM | > 100 µM | – | 33 µM | O=C(CCN(Cc1ccccc1)Cc1ccccc1)NO | Ratio IC50 [11]: > 71; Ratio IC50 [12]: 37; Ratio IC50 [10]: 24
6 | 1.8 µM | 0.43 µM | 3.1 µM | – | 0.34 µM | O=C(CCCCCCNCc1ccccc1)NO | –
7 | 1.9 µM | 1.4 µM | 5.4 µM | – | 1.8 µM | O=C(CCCCN(Cc1ccccc1)Cc1ccccc1)NO | –
8 | 0.082 µM | > 100 µM | > 100 µM | 21% | 27 µM | COc1ccc(C2c3ccccc3CCN2CCC(=O)NO)cc1 (stereo not given) | inhibition [8]: inactive; Activity [13]: Active; inhibition [9]: inactive; Ratio IC50 [10]: 330
9 | 4 µM | 1.1 µM | 2.7 µM | – | 1.1 µM | O=C(CCCCCCN(Cc1ccccc1)Cc1ccccc1)NO | –
10 | 0.39 µM | 3.4 µM | 13 µM | 74% | 2.4 µM | O=C(CCN1CCc2ccccc2C1c1ccc2ccccc2c1)NO (stereo not given) | –
11 | 0.21 µM | > 100 µM | 99 µM | 5.7% | 24 µM | CCOc1ccc(C2c3ccccc3CCN2CCC(=O)NO)cc1 (stereo not given) | –
12 | 10 µM | 22 µM | 58 µM | – | 14 µM | O=C(CCCCNCc1ccccc1)NO | –
13 | 1.9 µM | 0.097 µM | 0.33 µM | 97% | 0.098 µM | O=C(CCCCCCN1CCc2ccccc2C1)NO | –
14 | 19 µM | > 100 µM | > 100 µM | 17% | > 100 µM | O=C(CN1CCc2ccccc2C1c1ccccc1)NO (stereo not given) | –
15 | – | – | – | – | – | COc1ccc(Cn2ccc3ccc(C(=O)NO)cc32)cc1 | Activity [14]: Active; Activity [15]: Active; inhibition [16]: inactive; Activity [17]: Active; inhibition [18]: inactive; Activity [19]: Active
16 | > 100 µM | 72 µM | > 100 µM | – | 50 µM | O=C(CCNCc1ccccc1)NO | –
17 | 0.044 µM | 0.81 µM | 2.7 µM | 93% | 0.77 µM | O=C(CCCCN1CCc2ccccc2C1c1ccccc1)NO (stereo not given) | Ratio IC50 [11]: 61; Ratio IC50 [12]: 18; Ratio IC50 [10]: 18
18 | 0.95 µM | 10 µM | 40 µM | 35% | 4.4 µM | O=C(CCN1CCc2ccccc2C1c1ccccc1)NO (stereo not given) | –
19 | 0.19 µM | 27 µM | > 100 µM | 26% | 18 µM | O=C(CCN1CCc2ccccc2C1c1ccc(C(F)(F)F)cc1)NO (stereo not given) | –
20 | 0.34 µM | > 100 µM | > 100 µM | 17% | 37 µM | O=C(CCN1CCc2ccccc2C1c1cccc(C(F)(F)F)c1)NO (stereo not given) | –
21 | 0.48 µM | 29 µM | 29 µM | 30% | 18 µM | CC(C)(C)c1ccc(C2c3ccccc3CCN2CCC(=O)NO)cc1 (stereo not given) | –
